Where “and” joins values, the source holds several entries; their conditions need not be identical. Identical values can stand only once.
Columns and labels:
Mus musculus [1] = assay: Median day of death was measured in mice intracerebrally implanted leukemia L1210 at 25 mg/kg administered intraperitoneally on day 1.; format: functional; conditions: route intraperitoneal
Outline: (§1)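 Mice implanted intracerebrally with an inoculum of 10⁵ L1210 leukemia cells. Compound given intraperitoneally on day 1 only. Read-outs were median day of death, % increase in life span calculated for animals dying, and 45-day survivors over total mice. Tests were run by an external cancer screening group.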

Mus musculus [2] = assay: Median day of death was measured in mice intracerebrally implanted leukemia L1210 at 15 mg/kg administered intraperitoneally on day 1.; format: functional; conditions: route intraperitoneal; outline: as §1
Mus musculus [3] = assay: Activity against TLX-5 lymphoma in mice Percent increase in survival time at 20 mg/kg,; format: functional
Mus musculus [4] = assay: Activity against TLX-5 lymphoma in mice Percent increase in survival time at 5 mg/kg,; format: functional
Mus musculus [5] = assay: Percent increase in life span was measured in mice intracerebrally implanted leukemia L1210 at 15 mg/kg administered intraperitoneally on day 1 only.; format: functional; conditions: L1210, ip, 24 h, route intraperitoneal; outline: as §1
Mus musculus [6] = assay: Activity against TLX-5 lymphoma in mice Percent increase in survival time at 100 mg/kg,; format: functional
Mus musculus [7] = assay: Activity against TLX-5 lymphoma in mice Percent increase in survival time at 40 mg/kg,; format: functional
Mus musculus [8] = assay: Percent increase in life span was measured in mice intracerebrally implanted leukemia L1210 at 30 mg/kg administered intraperitoneally on day 1 only.; format: functional; conditions: L1210, ip, 24 h, route intraperitoneal; outline: as §1
Mus musculus [9] = assay: Percent increase in life span was measured in mice intracerebrally implanted leukemia L1210 at 35 mg/kg administered intraperitoneally on day 1 only.; format: functional; conditions: L1210, ip, 24 h, route intraperitoneal; outline: as §1
Mus musculus [10] = assay: Median day of death was measured in mice intracerebrally implanted leukemia L1210 at 30 mg/kg administered intraperitoneally on day 1.; format: functional; conditions: route intraperitoneal; outline: as §1
Mus musculus [11] = assay: Percent increase in life span was measured in mice intracerebrally implanted leukemia L1210 at 140-30 mg/kg administered intraperitoneally on day 1 only; Toxic; format: functional, organism-based; outline: as §1
Mus musculus [12] = assay: Activity against TLX-5 lymphoma in mice Percent increase in survival time at 80 mg/kg,; format: functional
Mus musculus [13] = assay: Percent increase in life span was measured in mice intracerebrally implanted leukemia L1210 at 10 mg/kg administered intraperitoneally on day 1 only.; format: functional; conditions: L1210, ip, 24 h, route intraperitoneal; outline: as §1
Mus musculus [14] = assay: Activity against TLX-5 lymphoma in mice Percent increase in survival time at 10 mg/kg,; format: functional
Mus musculus [15] = assay: Median day of death was measured in mice intracerebrally implanted leukemia L1210 at 10 mg/kg administered intraperitoneally on day 1.; format: functional; conditions: route intraperitoneal; outline: as §1
Mus musculus [16] = assay: Median day of death was measured in mice intracerebrally implanted leukemia L1210 at 35 mg/kg administered intraperitoneally on day 1.; format: functional; conditions: route intraperitoneal; outline: as §1
Mus musculus [17] = assay: Percent increase in life span was measured in mice intracerebrally implanted leukemia L1210 at 25 mg/kg administered intraperitoneally on day 1 only.; format: functional; conditions: L1210, ip, 24 h, route intraperitoneal; outline: as §1
Mus musculus [18] = assay: survivors / total number of mice intracerebrally implanted leukemia L1210 at 50 mg/kg administered intraperitoneally on day 1 only. 4-5 day; 8/10; format: functional; conditions: route intraperitoneal; outline: as §1
Mus musculus [19] = assay: Percent increase in life span was measured in mice intracerebrally implanted leukemia L1210 at 60 mg/kg administered intraperitoneally on day 1 only.; format: functional; conditions: route intraperitoneal; outline: as §1
Mus musculus [20] = assay: survivors / total number of mice intracerebrally implanted leukemia L1210 at 80 mg/kg administered intraperitoneally on day 1 only. 4-5 day; 3/8; format: functional; conditions: route intraperitoneal; outline: as §1
Mus musculus [21] = assay: Median day of death was measured in mice intracerebrally implanted leukemia L1210 at 40 mg/kg administered intraperitoneally on day 1.; format: functional; conditions: route intraperitoneal; outline: as §1
Mus musculus [22] = assay: survivors / total number of mice intracerebrally implanted leukemia L1210 at 30 mg/kg administered intraperitoneally on day 1 only. 4-5 day; 1/9; format: functional; conditions: route intraperitoneal; outline: as §1
Mus musculus [23] = assay: Median day of death was measured in mice intracerebrally implanted leukemia L1210 at 80 mg/kg administered intraperitoneally on day 1.; format: functional; conditions: route intraperitoneal; outline: as §1
Mus musculus [24] = assay: (§2) Percent increase in life span was measured in mice intracerebrally implanted leukemia L1210 at 80 mg/kg administered intraperitoneally on day 1 only.; format: functional; conditions: L1210, ip, 24 h, route intraperitoneal; outline: as §1
Mus musculus [25] = assay: Median day of death was measured in mice intracerebrally implanted leukemia L1210 at 60 mg/kg administered intraperitoneally on day 1.; format: functional; conditions: route intraperitoneal; outline: as §1
Mus musculus [26] = assay: Percent increase in life span was measured in mice intracerebrally implanted leukemia L1210 at 40 mg/kg administered intraperitoneally on day 1 only.; format: functional; conditions: L1210, ip, 24 h, route intraperitoneal; outline: as §1
Mus musculus [27] = assay: as §2; format: functional; conditions: L1210, ip, 24 h, route intraperitoneal; outline: as §1; remark: listed apart in the source
Mus musculus [28] = assay: survivors / total number of mice intracerebrally implanted leukemia L1210 at 40 mg/kg administered intraperitoneally on day 1 only. 4-5 day; 8/9; format: functional; conditions: route intraperitoneal; outline: as §1
Mus musculus [29] = assay: survivors / total number of mice intracerebrally implanted leukemia L1210 at 40 mg/kg administered intraperitoneally on day 1 only. 4-5 day; 10/10; format: functional; conditions: route intraperitoneal; outline: as §1
Mus musculus [30] = assay: survivors / total number of mice intracerebrally implanted leukemia L1210 at 50 mg/kg administered intraperitoneally on day 1 only. 4-5 day; 8/9; format: functional; conditions: route intraperitoneal; outline: as §1
Mus musculus [31] = assay: survivors / total number of mice intracerebrally implanted leukemia L1210 at 60 mg/kg administered intraperitoneally on day 1 only. 4-5 day; 9/10; format: functional; conditions: route intraperitoneal; outline: as §1
Mus musculus [32] = assay: Percent increase in life span was measured in mice intracerebrally implanted leukemia L1210 at 50 mg/kg administered intraperitoneally on day 1 only.; format: functional; conditions: L1210, ip, 24 h, route intraperitoneal; outline: as §1
Mus musculus [33] = assay: survivors / total number of mice intracerebrally implanted leukemia L1210 at 30 mg/kg administered intraperitoneally on day 1 only. 4-5 day; 8/10; format: functional; conditions: route intraperitoneal; outline: as §1
Mus musculus [34] = assay: survivors / total number of mice intracerebrally implanted leukemia L1210 at 60 mg/kg administered intraperitoneally on day 1 only. 4-5 day; 8/10; format: functional; conditions: route intraperitoneal; outline: as §1

With `O=NN(CCCl)C(=O)NC1C(F)(F)C(F)(F)C(F)(F)C(F)(F)C1(F)F` the “Median day of death” value (Mus musculus [1]) was 8, the “Median day of death” value (Mus musculus [2]) was 8 and the Increase (Mus musculus [3]) was -2.2%. The Increase (Mus musculus [4]) was 4.2%, the ILS at 15 mg/kg (Mus musculus [5]) was 0% and the Increase (Mus musculus [6]) was -57.5%. It also gave an Increase (Mus musculus [7]) of 11.6%, an ILS at 30 mg/kg (Mus musculus [8]) of 0% and an ILS at 35 mg/kg (Mus musculus [9]) of -13%. The “Median day of death” value (Mus musculus [10]) was 8, the ILS (Mus musculus [11]) was “Toxic” and the Increase (Mus musculus [12]) was -38.3%. The ILS at 10 mg/kg (Mus musculus [13]) was 0%, the Increase (Mus musculus [14]) was 6.3% and the “Median day of death” value (Mus musculus [15]) was 8. For the same compound, the “Median day of death” value (Mus musculus [16]) was 7 and the ILS at 25 mg/kg (Mus musculus [17]) was 0%.
In the case of `O=NN(CCCl)C(=O)NC1CCCCC1` [LOMUSTINE], the No. of survivors (Mus musculus [18]) is reported as 8, the ILS (Mus musculus [19]) is reported as 278% and 185% and the No. of survivors (Mus musculus [20]) is reported as 3. For the same compound, the “Median day of death” value (Mus musculus [21]) was 25, the Increase (Mus musculus [3]) was 95.9% and the No. of survivors (Mus musculus [22]) was 1. For the same compound, the “Median day of death” value (Mus musculus [23]) was 16.5 and 10, the ILS at 80 mg/kg (Mus musculus [24]) was 135% and the Increase (Mus musculus [4]) was 21.2%. The Increase (Mus musculus [6]) was -36.2%, the Increase (Mus musculus [7]) was 189.3% and the “Median day of death” value (Mus musculus [10]; 30 mg/kg) was 37.5 and 15. For the same compound, the “Median day of death” value (Mus musculus [25]) was 26.5 and 20, the ILS at 40 mg/kg (Mus musculus [26]) was 257% and the Increase (Mus musculus [12]) was -25.6%. It also gave an ILS at 80 mg/kg (Mus musculus [27]) of 42%, a No. of survivors (Mus musculus [28]) of 8 and an Increase (Mus musculus [14]) of 53.1%. It also gave a No. of survivors (Mus musculus [29]) of 10, a No. of survivors (Mus musculus [30]) of 8 and a No. of survivors (Mus musculus [31]) of 9. For the same compound, the ILS at 50 mg/kg (Mus musculus [32]) was 350%, the No. of survivors (Mus musculus [33]) was 8 and the No. of survivors (Mus musculus [34]) was 8.
